Experimental data from ChEMBL document CHEMBL3046597, “Synthesis of new carboxylesterase inhibitors and evaluation of potency and water solubility” (Chem Res Toxicol, 2001).
≈ marks a conversion by molar mass, not a printed value.

Tests used:
[1] = target: T1, Juvenile hormone esterase (Trichoplusia ni, UniProt P30809+P30810); assay: Inhibition of Trichoplusia ni (cabbage looper) juvenile hormone esterase isolated from fifth-intsar larval stage using [3H]JH 3 as substrate incubated for 10 min prior to substrate addition measured after 15 min by liquid scintillation counting; type: protein assay
T1 sequence (P30809 whole entry): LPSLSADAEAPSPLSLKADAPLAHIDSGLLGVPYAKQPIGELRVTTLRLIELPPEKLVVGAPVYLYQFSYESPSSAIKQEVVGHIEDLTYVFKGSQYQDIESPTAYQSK
T1 sequence (P30810 whole entry): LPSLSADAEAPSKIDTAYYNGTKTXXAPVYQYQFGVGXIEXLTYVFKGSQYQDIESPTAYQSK
How it was run: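 Day-2 fifth-instar larval hemolymph collected with PTU, spun at 1000g, diluted 1:1 in 0.1 M phosphate pH 7.4 with 0.01% PTU, then diluted 300-fold in 0.1 M sodium phosphate pH 7.4 containing 0.1 mg/mL BSA. Inhibitors (DMF ≤1%) preincubated at 30 °C. JH III 5 µM final, 30 °C. Isooctane partition, aqueous-phase radioactivity counted.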

[2] = Solubility of the compound in sodium phosphate buffer at pH 7.4; type: physicochemical
Liver carboxylesterase = target: T2, Liver carboxylesterase (Sus scrofa, UniProt Q29550); assay: Inhibition of Sus scrofa (pig) carboxylesterase isolated from liver in using p-nitrophenyl acetate as substrate incubated for 5 min prior to substrate addition measured for 2 min by spectrophotometric analysis
T2 sequence (Q29550 whole entry): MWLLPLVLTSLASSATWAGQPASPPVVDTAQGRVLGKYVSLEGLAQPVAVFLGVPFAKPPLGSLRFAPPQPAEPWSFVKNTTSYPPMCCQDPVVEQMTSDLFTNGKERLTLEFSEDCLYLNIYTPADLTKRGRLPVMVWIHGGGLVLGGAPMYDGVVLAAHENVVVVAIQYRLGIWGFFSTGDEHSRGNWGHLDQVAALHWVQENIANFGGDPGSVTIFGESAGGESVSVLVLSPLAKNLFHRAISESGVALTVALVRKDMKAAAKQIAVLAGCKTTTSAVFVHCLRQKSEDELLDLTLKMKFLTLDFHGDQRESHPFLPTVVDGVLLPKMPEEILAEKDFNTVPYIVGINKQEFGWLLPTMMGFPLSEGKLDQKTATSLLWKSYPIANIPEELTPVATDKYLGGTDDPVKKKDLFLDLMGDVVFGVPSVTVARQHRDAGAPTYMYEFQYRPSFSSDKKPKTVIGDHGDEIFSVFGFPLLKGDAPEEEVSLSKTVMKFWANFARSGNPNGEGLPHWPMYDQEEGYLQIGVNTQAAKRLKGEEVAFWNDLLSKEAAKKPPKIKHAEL
How it was run: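 Crude porcine liver carboxylesterase, partially purified, working solution 0.02 mg total protein/mL (0.3 units/mL) in 0.1 M sodium phosphate, pH 7.4; […]. Inhibitors from DMF stocks (≤1% DMF, solvent-corrected). PNPA at 0.5 mM final, 30 °C, kinetic read at 405 nm.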

[3] = target: T3, Liver carboxylesterase B-1 (Rattus norvegicus, UniProt Q63010); assay: Inhibition of carboxylesterase in Fischer 344 Rattus norvegicus (rat) liver microsomes using p-nitrophenyl acetate as substrate incubated for 5 min prior to substrate addition measured for 2 min by spectrophotometric analysis
T3 sequence (Q63010 whole entry): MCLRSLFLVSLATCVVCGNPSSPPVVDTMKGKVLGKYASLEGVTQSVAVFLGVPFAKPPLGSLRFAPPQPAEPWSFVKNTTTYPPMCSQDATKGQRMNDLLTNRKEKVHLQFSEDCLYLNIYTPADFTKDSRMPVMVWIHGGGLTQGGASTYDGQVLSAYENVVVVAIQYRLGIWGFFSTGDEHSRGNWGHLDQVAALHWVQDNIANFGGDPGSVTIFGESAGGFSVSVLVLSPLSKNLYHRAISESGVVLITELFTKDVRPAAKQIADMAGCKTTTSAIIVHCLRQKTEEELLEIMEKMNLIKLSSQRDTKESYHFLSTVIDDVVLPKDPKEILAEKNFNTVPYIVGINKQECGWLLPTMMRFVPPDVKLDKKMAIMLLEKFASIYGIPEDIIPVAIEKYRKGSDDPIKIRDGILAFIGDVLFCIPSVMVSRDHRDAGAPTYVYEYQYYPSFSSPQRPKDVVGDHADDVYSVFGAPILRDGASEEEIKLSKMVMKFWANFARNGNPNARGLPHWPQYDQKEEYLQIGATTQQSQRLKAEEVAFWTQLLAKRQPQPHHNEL
How it was run: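 Livers from 8-week-old rats, perfused with 1% KCl; 100000g microsomal pellet solubilized in 1% n-octyl β-D-glucopyranoside and recentrifuged. Assayed at 0.8 mg/mL protein in 0.1 M sodium phosphate pH 7.4, 30 °C. PNPA 0.5 mM final, read at 405 nm. DMF ≤1%, solvent-corrected.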

Row | SMILES | IC50 [1] | solubility [2] | IC50 (Liver carboxylesterase) | IC50 [3]
1 | CCCCCCCCS(=O)(=O)CC(O)(O)C(F)(F)F | 147 nM | 1500 µM (≈ 460 µg/mL) | 5640 nM | 24.5 nM
2 | CCCCCCS(=O)(=O)CC(O)(O)C(F)(F)F | 354 nM | – | 39000 nM | 1290 nM
3 | CCCCCCCCCCCCSCC(=O)C(F)(F)F | 15 nM | – | 119 nM | 164 nM
4 | CCCCCCCCSCC(=O)C(F)(F)F | 1.6 nM | 200 µM (≈ 51.3 µg/mL) | 36.8 nM | 37.2 nM
5 | O=S(=O)(CCc1ccccc1)CC(O)(O)C(F)(F)F | 1780 nM | – | 3390 nM | 1500 nM
6 | O=C(CSCCc1ccccc1)C(F)(F)F | – | – | 75.3 nM | 162 nM
7 | CCCCCCCCCCS(=O)(=O)CC(O)(O)C(F)(F)F | 119 nM | – | 1420 nM | 6.3 nM
8 | CCCCCCCCCCCCS(=O)(=O)CC(O)(O)C(F)(F)F | 191 nM | – | 473 nM | 10.3 nM
9 | CCCCCCCCCCSCC(=O)C(F)(F)F | 20 nM | – | 135 nM | 115 nM
10 | CCCCCCSCC(=O)C(F)(F)F | – | – | 54.3 nM | 54.6 nM
